1 compound from ChEMBL document CHEMBL4828720, “Macrocyclic Immunoproteasome Inhibitors as a Potential Therapy for Alzheimer's Disease” (J Med Chem, 2021) can be followed below.

Activity calls are given as the source filed them. The rule behind the calls is not given here.

Data set [1] is described as follows: Metabolic stability in ICR mouse whole blood at 1 uM measured upto 30 mins by LC-MS/MS analysis. It is filed as ADME, tissue-based. The following applies: 0.5 h. In short, it runs like this: (§1)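 Tissues from male ICR mice, 7 weeks old. Heparinized (25 IU/mL) whole blood, or liver homogenized in ice-cold PBS, prewarmed to 37 °C and spiked to a final 1 μM. Samples taken at 0, 10 and 30 min (blood) or 0, 10 and 20 min (liver). […] Remaining drug quantified by C18 LC-MS/MS.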

The target of data set [2] is T1, Proteasome subunit beta type-9 (Homo sapiens, UniProt P28065).
T1 sequence (P28065 whole entry): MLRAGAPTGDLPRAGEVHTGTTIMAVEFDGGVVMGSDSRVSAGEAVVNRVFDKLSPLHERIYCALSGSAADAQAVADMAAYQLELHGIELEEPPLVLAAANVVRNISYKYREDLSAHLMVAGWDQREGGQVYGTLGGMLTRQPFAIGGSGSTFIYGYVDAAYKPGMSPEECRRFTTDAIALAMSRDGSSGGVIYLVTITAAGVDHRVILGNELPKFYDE
Put plainly: Inhibition of human 20S proteasome LMP2 activity in human RPMI-8226 cells using Ac-PAL-AMC as fluorogenic substrate incubated for 72 hrs by fluorescence assay. The class given is cell-based.

Data set [3] addresses T2, Proteasome subunit beta type-8 (Homo sapiens, UniProt P28062).
T2 sequence (P28062 whole entry): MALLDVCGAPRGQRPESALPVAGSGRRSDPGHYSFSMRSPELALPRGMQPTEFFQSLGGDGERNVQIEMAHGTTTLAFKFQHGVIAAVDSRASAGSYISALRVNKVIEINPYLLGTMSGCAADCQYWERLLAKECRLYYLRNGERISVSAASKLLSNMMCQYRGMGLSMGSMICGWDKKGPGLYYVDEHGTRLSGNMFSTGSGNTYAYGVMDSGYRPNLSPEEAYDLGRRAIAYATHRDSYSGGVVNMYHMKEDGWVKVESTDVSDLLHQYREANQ
Put plainly: Inhibition of human 20S proteasome LMP7 using Ac-ANW-AMC as fluorogenic substrate measured every minute for 1 hr by fluorescence assay. An outline of the steps: (§2)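 Purified human 20S constitutive or immunoproteasome, 50 ng in 20 mM Tris-HCl, 0.5 mM EDTA, 0.035% SDS, pH 8.0. Preincubated 1 h with inhibitor at 3-10,000 nM (8 concentrations). Substrates at 100 μM: Ac-PAL-AMC (LMP2), Ac-nLPnLD-AMC (Y), Ac-ANW-AMC (LMP7). Ac-WLA-AMC (X) at 20 μM. AMC fluorescence (360/460 nm) read each minute for 1 h; 3 replicates.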

Data set [4] can be described thus: Toxicity in Tg2576 mouse. The conditions noted are these: in vivo.
Data set [5] relates to Mus musculus. Put plainly: In vivo inhibition of immunoproteasome in Tg2576 mouse assessed as reduction in serum IL-1alpha level at 10 mg/kg, iv administered twice weekly for 3 weeks by ELISA. The class given is functional, organism-based. In short, it runs like this: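 Serum from Tg2576 mice dosed at 10 mg/kg twice weekly for 3 weeks, diluted 1:5. IL-1α sandwich ELISA: samples and standards 2 h at room temperature, detection antibody 1 h, avidin-HRP 30 min. Stopped with 2N H2SO4 and read at 450 nm against a standard curve of seven twofold dilutions. n=3.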
In general terms: ELISA stands for enzyme-linked immunosorbent assay.

Data set [6] in a line: Toxicity in ICR mouse. The following applies: in vivo.
Data set [7] relates to Proteasome subunit beta type-9 (Canis lupus familiaris). Put plainly: Inhibition of canine 20S proteasome LMP2 activity in MDCK-II cells using Ac-PAL-AMC as fluorogenic substrate by fluorescence assay.
Data set [8] can be described thus: Metabolic stability in ICR mouse liver homogenate at 1 uM measured upto 20 mins by LC-MS/MS analysis. The class given is ADME, tissue-based. The conditions noted are these: tissue homogenate. An outline of the steps:
as §1

Data set [9] addresses T3, Proteasome subunit beta type-9 (Homo sapiens) (UniProt P28065).
T3 sequence (whole entry): T1 sequence (P28065 whole entry)
In words: Inhibition of human 20S proteasome LMP2 activity in human NCI/ADR-RES cells overexpressing ABCB1 using Ac-PAL-AMC as fluorogenic substrate incubated for 72 hrs in presence and absence of verapamil by fluorescence assay. The class given is cell-based.

Data set [10] is described as follows: Inhibition of human 20S proteasome X using Ac-WLA-AMC as fluorogenic substrate measured every minute for 1 hr by fluorescence assay. In short, it runs like this: as §2
The target of data set [11] is Proteasome subunit beta type-9 (Mus musculus) (UniProt P28076). In words: Inhibition of LMP2 in mouse BV-2 cells assessed as reduction in LPS-stimulated IL-1alpha release by ELISA.
Data set [12] deals with Mus musculus. In words: Cognitive enhancing effect in Tg2576 mouse assessed as reduction in escape latency at 10 mg/kg, iv administered twice weekly and measured after 5 days by Morris water maze test. It is filed as functional, organism-based. The following applies: time 5.0 day. In short, it runs like this:
(§3)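 Tg2576 mice, 9 months old, given 10 mg/kg twice weekly for 3 weeks. Morris water maze in 25 ± 1 °C water, platform hidden 1-1.5 cm below surface. Three 60-s trials a day from randomized start points for 5 days. Swim paths tracked from an overhead camera. Single probe trial on day 6 scored as time in target quadrant. n=5 treated, n=12 control on days 4-5; Student's t-test.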

In data set [13] the target is T1, Proteasome subunit beta type-9. In words: Inhibition of human 20S proteasome LMP2 activity in human RPMI-8226 cells overexpressing ABCB1 using Ac-PAL-AMC as fluorogenic substrate incubated for 72 hrs by fluorescence assay. It is filed as cell-based.
Data set [14] concerns the target T4, Proteasome subunit beta type-9 (Mus musculus) (UniProt P28076).
T4 sequence (whole entry): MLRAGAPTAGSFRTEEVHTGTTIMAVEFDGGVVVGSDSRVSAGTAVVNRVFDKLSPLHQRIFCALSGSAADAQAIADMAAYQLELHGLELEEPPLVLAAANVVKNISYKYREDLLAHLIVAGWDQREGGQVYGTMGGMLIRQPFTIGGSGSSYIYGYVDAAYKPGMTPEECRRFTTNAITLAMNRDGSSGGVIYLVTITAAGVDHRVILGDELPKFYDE
In words: Inhibition of LMP2 in ICR mouse brain homogenate at 10 mg/kg, iv after 1 hr. It is filed as organism-based. An outline of the steps: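 ICR mice received a single intravenous dose of 10 mg/kg. Brain homogenates taken at 1 h post-dose were assayed for compound level and for LMP2 activity.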

The subject of data set [15] is Mus musculus. Put plainly: Cognitive enhancing effect in Tg2576 mouse assessed as shorter distances travelled before reaching the escape platform at 10 mg/kg, iv administered twice weekly and measured after 5 days by Morris water maze test. It is filed as functional, organism-based. The conditions noted are these: time 5.0 day. In short, it runs like this:
as §3

Data set [16] deals with T1, Proteasome subunit beta type-9. In words: Inhibition of human 20S proteasome LMP2 using Ac-PAL-AMC as fluorogenic substrate measured every minute for 1 hr by fluorescence assay. An outline of the steps:
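Preincubated 1 h with inhibitor at 3-10,000 nM (8 concentrations). Substrates at 100 μM: Ac-PAL-AMC (LMP2), Ac-nLPnLD-AMC (Y), Ac-ANW-AMC (LMP7). Ac-WLA-AMC (X) at 20 μM. AMC fluorescence (360/460 nm) read each minute for 1 h; 3 replicates.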

For data set [17], the species on record is Mus musculus. Put plainly: Protection against inflammation-triggered RPE degeneration in Tg2576 mouse by immunostaining based confocal microscopic analysis. It is filed as functional, organism-based. An outline of the steps:
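RPE collected after behavioral testing from treated Tg2576 mice and from age-matched non-transgenic ICR mice. Eyecups dissected in ice-cold PBS and retina removed. Tissue permeabilized with 0.2% Triton X-100 for 15 min, blocked with 3% BSA, then anti-β-catenin (1:100) overnight at 4 °C. Alexa 555 secondary 2 h, imaged by confocal microscopy.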

For `C[C@]1(C(=O)[C@H](Cc2ccccc2)NC(=O)[C@@H]2Cc3ccc(cc3)OCCCCCCCC(=O)N3CCC[C@H]3C(=O)N2)CO1`, the Stability result in data set [1] and in [8] was “Stable” each time. Besides, the 50% inhibitory concentration (IC50) (usually the concentration needed to halve the response being measured) turned out to be 32.7 nM in [2]; 399 nM in data set [3]; 4640 nM in data set [10]; 106 nM in data set [13]; 184 nM in data set [16]. Further, the Activity result in data set [4] and in [6] was “Non-Toxic” throughout. Further, the inhibition result (with Mus musculus [5]; in [7]; in data set [9]; in data set [11]) was “Active” each time. Further, the outcome in the data set with Mus musculus [12], in the data set with Mus musculus [15] and in the data set listed under Mus musculus [17] was Active. In addition, the inhibition result in [14] was “inactive”.
